Results on 1 compound are retold here after ChEMBL document CHEMBL2169863, “Discovery, structure-activity relationship, and biological evaluation of noninhibitory small molecule chaperones of glucocerebrosidase” (J Med Chem, 2012).

Changes are numbered by the printed parent chain. Activity calls are given as the source filed them.

Data set [1] relates to Brain. In words: Half life in C57BL/6 mouse brain at 50 mg/kg, ip. In kind it is ADME, organism-based. Also noted: dose 50 mg/kg, route intraperitoneal. The note with it: in vivo. An outline of the steps: (§1)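 Male C57BL/6 mice, 18−26 g, given a single ip dose of 50 mpk in 20% PEG 400 + 80% (20% HP-β-CD). Plasma, brain and liver were sampled, and brain and liver were homogenized in 3 volumes of PBS pH 7.4 (dilution factor 4). Analysis was by LC−MS/MS. Mean profiles N = 3.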

A short description of data set [2]: Cytotoxicity against human dermal fibroblasts expressing wild type GCase at 5 uM after 6 days. In kind it is cell-based. The note with it: fibroblast, 144 h. The method, boiled down:
(§2)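 Fibroblasts of the stated genotype were seeded at 5000 cells/well. After 1 day they were switched to OPTI-MEM with 5% FBS and treated 6 days with compound. Viability was read by CellTiter-Glo luminescence on a parallel plate.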

Data set [3] relates to Caco-2. In words: Apparent permeability of the compound from basal to apical side of human Caco2 cells after 2 hrs. Format: ADME, cell-based. The note with it: caco-2, 2 h. An outline of the steps:
(§3)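 Caco-2 monolayers were grown 3 weeks, with integrity checked by Lucifer yellow. Compound was added apically (pH 6.5 HBSS/HEPES/glucose buffer) or basolaterally (pH 7.4) and incubated 2 h. Transfer was quantified by LC−MS/MS and expressed as P_app. Efflux ratio is P_app B→A over A→B.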
(Caco-2 monolayers are a common model of the intestinal barrier.)

In data set [4] the test system is T1, Lysosomal acid glucosylceramidase (Homo sapiens), P04062 [N409S].
T1 sequence (whole entry): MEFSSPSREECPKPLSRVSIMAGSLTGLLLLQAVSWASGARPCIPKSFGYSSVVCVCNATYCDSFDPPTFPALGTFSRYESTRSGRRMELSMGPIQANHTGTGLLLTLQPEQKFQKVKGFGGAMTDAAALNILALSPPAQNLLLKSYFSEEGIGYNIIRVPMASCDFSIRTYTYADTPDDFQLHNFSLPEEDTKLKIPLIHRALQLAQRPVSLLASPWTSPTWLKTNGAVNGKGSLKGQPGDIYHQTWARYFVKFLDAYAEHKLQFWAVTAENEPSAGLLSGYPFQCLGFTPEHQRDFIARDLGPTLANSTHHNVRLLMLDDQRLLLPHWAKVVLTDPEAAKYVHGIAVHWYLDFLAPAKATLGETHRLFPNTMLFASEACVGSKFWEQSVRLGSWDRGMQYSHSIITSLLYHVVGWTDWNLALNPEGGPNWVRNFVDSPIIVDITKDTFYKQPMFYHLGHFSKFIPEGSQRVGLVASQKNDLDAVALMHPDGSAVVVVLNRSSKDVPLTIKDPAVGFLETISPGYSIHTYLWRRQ
Description: Activation of Glucocerebrosidase N370S/N370S mutant translocation to lysosome in Gaucher patient dermal fibroblasts at 5 uM incubated for 6 days by LAMP2 colocalization-based laser scanning confocal microscopic analysis relative to vehicle-treated control. An outline of the steps: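 N370S/N370S Gaucher dermal fibroblasts were treated 6 days at 1, 5 or 25 μM, with DMSO vehicle control. Cells were fixed in 3% paraformaldehyde, permeabilized with Triton-X and stained with anti-GCase R386 (Alexa555), anti-LAMP-2 (Alexa488) and DAPI. Confocal imaging used constant laser settings, scoring GCase/LAMP-2 colocalization.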

Data set [5] relates to Liver. In words: Metabolic stability in CD1 mouse liver microsomes assessed as compound remaining at 1 uM after 60 mins by LC/MS/MS analysis in presence of NADPH. In kind it is ADME, Microsome. The following applies: 1 h. An outline of the steps:
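Compound at 1 μM was incubated in duplicate with CD-1 mouse liver microsomes at 37 °C in 100 mM potassium phosphate pH 7.4 with 3 mM MgCl₂, with or without 2 mM NADPH, for 60 min. Reaction was quenched in cold acidified MeCN with internal standard. Parent was quantified by LC−MS/MS as percent of time zero.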
For orientation: Liver microsomes are vesicles of endoplasmic reticulum, rich in cytochrome P450 enzymes.

Data set [6] deals with T2, Lysosomal acid glucosylceramidase (Homo sapiens) (UniProt P04062).
T2 sequence (whole entry): T1 sequence (whole entry) with S409N
Description: Activation of wild type glucocerebrosidase translocation to lysosome in human dermal fibroblast incubated for 6 days by LAMP2 colocalization-based laser scanning confocal microscopic analysis relative to vehicle-treated control.

Data set [7] is described as follows: Ratio of AUClast in brain to AUClast in plasma in C57BL/6 mouse at 50 mg/kg, ip. Format: ADME, organism-based. Also on record: dose 50 mg/kg, route intraperitoneal. The method, boiled down:
as §1

The subject of data set [8] is Plasma. In words: Tmax in C57BL/6 mouse plasma at 50 mg/kg, ip. Also on record: dose 50 mg/kg, route intraperitoneal. In kind it is ADME, organism-based. The note with it: in vivo. The method, boiled down: as §1
The subject of data set [9] is Liver. Description: AUClast in C57BL/6 mouse liver at 50 mg/kg, ip. The note with it: in vivo. Also noted: time 0 - last, dose 50 mg/kg, route intraperitoneal. In kind it is ADME, organism-based. An outline of the steps:
as §1

In data set [10] the test system is Liver. In words: Half life in C57BL/6 mouse liver at 50 mg/kg, ip. In kind it is ADME, organism-based. Also noted: dose 50 mg/kg, route intraperitoneal. The following applies: in vivo. The method, boiled down: as §1
Data set [11] in a line: Activation of alpha-galactosidase using 4-MU-alpha-galactose as substrate.
In data set [12] the target is T3, Lysosomal acid glucosylceramidase (Homo sapiens, UniProt P04062).
T3 sequence (P04062 whole entry): T1 sequence (whole entry) with S409N
Description: (§4) Binding affinity to NT-647 labeled glucocerebrosidase by microscale thermophoretic analysis. The note with it: read-out: Kd(app). The method, boiled down:
(§5)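 NT-647-labeled glucocerebrosidase at ~20 nM in 50 mM phosphate pH 7.2, 0.05% Tween-20. It was mixed 1:1 with a 16-point DMSO dilution series and incubated 15 min at room temperature before capillary microscale thermophoresis. Apparent K_d was taken from the dose-dependent fluorescence change.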
Background: MST reads how a fluorescent partner responds to local heating, with and without ligand.

For data set [13], the target named is T2, Lysosomal acid glucosylceramidase (Homo sapiens). The description is as §4. The method, boiled down: as §5
Data set [14] relates to Liver. In words: AUC (infinity) in C57BL/6 mouse liver at 50 mg/kg, ip. Also on record: time infinity, dose 50 mg/kg, route intraperitoneal. In kind it is ADME, organism-based. The following applies: in vivo. The method, boiled down:
as §1

Data set [15] has as its system Brain. In words: Tmax in C57BL/6 mouse brain at 50 mg/kg, ip. Also noted: dose 50 mg/kg, route intraperitoneal. Format: ADME, organism-based. The note with it: in vivo. An outline of the steps:
as §1

Data set [16] deals with Lysosomal alpha-glucosidase (Homo sapiens) (UniProt P10253). In words: Activation of alpha-glucosidase using 4-MU-alpha-glucose as substrate.
Data set [17] deals with Liver. In words: Cmax in C57BL/6 mouse liver at 50 mg/kg, ip. Format: ADME, organism-based. The note with it: in vivo. Also noted: dose 50 mg/kg, route intraperitoneal. An outline of the steps:
as §1

Data set [18] has as its system Plasma. Description: Cmax in C57BL/6 mouse plasma at 50 mg/kg, ip. Format: ADME, organism-based. Also noted: dose 50 mg/kg, route intraperitoneal. The following applies: in vivo. An outline of the steps:
as §1

The subject of data set [19] is Plasma. Description: Half life in C57BL/6 mouse plasma at 50 mg/kg, ip. In kind it is ADME, organism-based. Also on record: dose 50 mg/kg, route intraperitoneal. The following applies: in vivo. The method, boiled down: as §1
Data set [20] in a line: Cytotoxicity against human dermal fibroblasts expressing GCase L444P/L444P mutant at 5 uM after 6 days. Format: cell-based. The following applies: fibroblast, 144 h. The method, boiled down:
as §2

In data set [21] the test system is Caco-2. In words: Apparent permeability of the compound from apical to basal side of human Caco2 cells after 2 hrs. Format: ADME, cell-based. The following applies: caco-2, 2 h. An outline of the steps: as §3
Data set [22] has as its system Liver. In words: Tmax in C57BL/6 mouse liver at 50 mg/kg, ip. Format: ADME, organism-based. Also noted: dose 50 mg/kg, route intraperitoneal. The note with it: in vivo. An outline of the steps: as §1

The term Papp denotes a coefficient for how fast a substance crosses the barrier. The term Tmax denotes the time at which the peak concentration occurs. One may read the AUC as concentration integrated over time. For orientation: Cmax means the maximum level reached in the sampled fluid or tissue. Consider `C#Cc1ccc(NC(=O)c2cnn3c(C)cc(C)nc23)cc1`, for which the t1/2 in the data set on Brain [1] came out at 18.2 h; in the data set on Liver [10] it was 28.9 h; with Plasma [19] it was 19.3 h. The figures for the Activity result in data set [2], in data set [13] and in data set [20] were “Non-toxic”, “Dose-dependent effect” and “Non-toxic”, respectively. The Papp with Caco-2 [3] amounted to 2 ×10⁻⁶ cm/s; in the data set with Caco-2 [21] it was 6 ×10⁻⁶ cm/s. The result in [4] and in [6] was Active. Also, the Stability in the data set on Liver [5] is 45%. Besides, the “Ratio AUC” value in data set [7] is 290%. Further, the Tmax in the data set on Plasma [8], in the data set with Brain [15] and in the data set on Liver [22] was 0.25 h in each case. For the same compound, in the data set with Liver [9], the AUClast turned out to be 54300 ng·h/mL. Also, the result in data set [11] and in data set [16] was inactive. Also, in data set [12], the Kd amounted to 9 µM. The compound further returned an AUC in the data set on Liver [14] of 105000 ng·h/mL. The Cmax with Liver [17] stood at 17.3 µM; in the data set on Plasma [18], 1.03 µM.
